Calls of active or inactive are those of the source. The calls are words filed in the database; no cut-off is given here. Where a SMILES comes first, the peptide text is derived from it. Bridges are numbered along the chain shown (N, C = ends).
Legend:
[1] = system: Staphylococcus aureus; assay: Microbicidal activity against Staphylococcus aureus 502a; assay type: functional
Outline: (§1)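 Log-phase organisms (1–2 × 10^6 CFU/ml) were exposed to serially diluted peptide (0.05–10.0 μg/ml final) in 10 mM PIPES, pH 7.4, with 5 mM glucose for 2 h at 37°C. Aliquots were serially diluted 1:10 to 1:10^6 in Trypticase soy or Sabouraud broth and grown 24–48 h at 37°C. MMC was the lowest concentration giving 99.9% viability loss in at least two experiments.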

[2] = biological target: Beta-galactosidase (Escherichia coli) (UniProt Q8VNN2); assay: Inhibition of Escherichia coli ML35 Beta-galactosidase assessed as hydrolysis of o-nitrophenyl-beta-d-galactopyranoside at 2 ug/ml
[3] = Toxicity in human Erythrocyte assessed as concentration required to achieve 3% hemolysis; assay type: cell-based
[4] = system: Escherichia coli; assay: Microbicidal activity against Escherichia coli ML35; assay type: functional; outline: as §1
[5] = system: Candida albicans; assay: Microbicidal activity against Candida albicans 16820; assay type: functional; outline: as §1
[6] = system: Staphylococcus aureus; assay: Microbicidal activity against Staphylococcus aureus 502a at 5 ug/ml in presence of <= 80 mM NaCl; assay type: functional, organism-based
Outline: (§2)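 S. aureus in log phase was incubated with 5 μg/ml peptide in 10 mM PIPES, pH 7.4, containing increasing NaCl for 2 h at 37°C. Killing was determined by colony counting and expressed as a percentage of killing in buffer alone.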

[7] = system: Staphylococcus aureus; assay: Microbicidal activity against Staphylococcus aureus 502a at 5 ug/ml in presence of 160 mM NaCl; assay type: functional, organism-based; outline: as §2
[8] = system: Candida albicans; assay: Microbicidal activity against Candida albicans 16820 using PIPES buffer in presence of NaCl; assay type: functional, organism-based
Outline: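 Log-phase C. albicans was incubated with peptide in 10 mM PIPES, pH 7.4, supplemented with NaCl, for 2 h at 37°C. Survivors were plated on Sabouraud dextrose agar and counted after 18–24 h at 37°C.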

[9] = system: Staphylococcus aureus; assay: Microbicidal activity against Staphylococcus aureus 502a using 10 mM PIPES buffer in presence of 154 mM NaCl; assay type: functional, organism-based
Outline: (§3)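 Log-phase S. aureus was exposed to increasing peptide concentrations for 2 h at 37°C. Buffer was 10 mM PIPES, Tris-HCl or sodium phosphate, pH 7.4, with or without 154 mM NaCl. Killing was read by colony counting.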

[10] = system: Staphylococcus aureus; assay: Microbicidal activity against Staphylococcus aureus 502a using 10 mM sodium phosphate buffer in presence of 154 mM NaCl; assay type: functional, organism-based; outline: as §3
[11] = system: Staphylococcus aureus; assay: Microbicidal activity against Staphylococcus aureus 502a in presence of 1.2 mM Calcium ions; assay type: functional, organism-based
[12] = system: Escherichia coli; assay: Microbicidal activity against Escherichia coli ML35 in presence of 1.2 mM Calcium ions; assay type: functional, organism-based
Outline: (§4)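 Log-phase E. coli ML35 or C. albicans was incubated with increasing peptide concentrations in 10 mM PIPES, pH 7.4. The buffer contained 1.2 mM CaCl2 and 0.8 mM MgCl2, or no added divalent salts. Incubation was 2 h at 37°C, and survivors were counted as colonies.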

[13] = system: Candida albicans; assay: Microbicidal activity against Candida albicans 16820 in presence of 1.2 mM Calcium ions; assay type: functional, organism-based; outline: as §4
[14] = system: Staphylococcus aureus; assay: Microbicidal activity against Staphylococcus aureus 502a in presence of 0.8 mM Magnesium ions; assay type: functional, organism-based
[15] = system: Escherichia coli; assay: Microbicidal activity against Escherichia coli ML35 in presence of 0.8 mM Magnesium ions; assay type: functional, organism-based; outline: as §4
[16] = system: Candida albicans; assay: Microbicidal activity against Candida albicans 16820 in presence of 0.8 mM Magnesium ions; assay type: functional, organism-based; outline: as §4
[17] = system: Staphylococcus aureus; assay: Microbicidal activity against Staphylococcus aureus 502a at 0.5 to 2 ug/ml in presence of 10% human serum; assay type: functional, organism-based
Outline: (§5)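 S. aureus was incubated with a dose series of peptide in 10 mM PIPES, pH 7.4, containing 10% normal human serum. Bacterial killing was determined by colony counting and expressed as a percentage of killing in incubations lacking serum.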

[18] = system: Staphylococcus aureus; assay: Microbicidal activity against Staphylococcus aureus 502a at >= 2 ug/ml in presence of 10% human serum; assay type: functional, organism-based; outline: as §5
[19] = system: Escherichia coli; assay: Microbicidal activity against Escherichia coli ML35 at <=8 ug/ml in presence of 10% heat-inactivated human serum; assay type: functional, organism-based
Outline: (§6)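 Human serum was heat-inactivated at 55°C for 30 min and clarified by centrifugation. E. coli was then exposed to a dose series of peptide in 10 mM PIPES, pH 7.4, with 10% of this serum. Killing was counted as colonies and expressed relative to incubations without serum.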

[20] = system: Escherichia coli; assay: Microbicidal activity against Escherichia coli ML35 at 16 ug/ml in presence of 10% heat-inactivated human serum; assay type: functional, organism-based; outline: as §6
[21] = system: Escherichia coli; assay: Microbicidal activity against Escherichia coli ML35 assessed as induction of cytoplasmic membrane permeabilization at 1 ug/ml; assay type: functional, organism-based
Outline: (§7)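 Log-phase E. coli ML35 (1–2 × 10^6 CFU/ml) was incubated with peptide (0–8 μg/ml final) in 10 mM PIPES, pH 7.4, containing 3 mM ONPG. ONPG hydrolysis was followed at 405 nm for 60 min. The rate was taken as the highest kinetic slope and corrected for peptide inhibition of β-galactosidase measured cell-free.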

[22] = biological target: Beta-galactosidase (Escherichia coli) (UniProt Q8VNN2); assay: Inhibition of Escherichia coli ML35 beta-galactosidase assessed as inhibition of o-nitrophenyl-beta-d-galactopyranoside hydrolysis at 1 ug/ml after 60 mins; outline: as §7
[23] = Toxicity in human Erythrocyte assessed as hemolysis at 100 ug/ml; assay type: cell-based
Outline: (§8)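 Erythrocytes from EDTA-anticoagulated human donor blood were washed in PBS or PiBS containing 4 mM EDTA, then resuspended without EDTA at 2% (vol/vol). Cells were incubated with peptide (0.3–100 μg/ml final) for 1 h at 37°C, with or without 10% autologous serum. Supernatant A405 was expressed relative to 1% Nonidet P-40 lysis.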

[24] = Toxicity in human Erythrocyte assessed as hemolysis at 100 ug/ml in presence of 10% serum; assay type: cell-based; outline: as §8
[25] = Selectivity index, ratio of MMC for Staphylococcus aureus 502a to hemolytic activity for human erythrocytes
[26] = system: Candida albicans; assay: Microbicidal activity against Candida albicans 16820 assessed as log reduction in microbial count at 10 ug/ml using PIPES buffer
[27] = system: Staphylococcus aureus; assay: Microbicidal activity against Staphylococcus aureus 502a using 10 mM Tris-HCl buffer in presence of 154 mM NaCl; assay type: functional, organism-based; outline: as §3
[28] = Inhibition of beta-galactosidase in cell-free system assessed as inhibition of o-nitrophenyl-beta-d-galactopyranoside hydrolysis
[29] = biological target: Beta-galactosidase (Escherichia coli) (UniProt Q8VNN2); assay: Inhibition of Escherichia coli ML35 Beta-galactosidase assessed as inhibition of o-nitrophenyl-beta-d-galactopyranoside hydrolysis at 4 ug/ml

Sequence of Beta-galactosidase (Escherichia coli) (Q8VNN2 whole entry, looked up): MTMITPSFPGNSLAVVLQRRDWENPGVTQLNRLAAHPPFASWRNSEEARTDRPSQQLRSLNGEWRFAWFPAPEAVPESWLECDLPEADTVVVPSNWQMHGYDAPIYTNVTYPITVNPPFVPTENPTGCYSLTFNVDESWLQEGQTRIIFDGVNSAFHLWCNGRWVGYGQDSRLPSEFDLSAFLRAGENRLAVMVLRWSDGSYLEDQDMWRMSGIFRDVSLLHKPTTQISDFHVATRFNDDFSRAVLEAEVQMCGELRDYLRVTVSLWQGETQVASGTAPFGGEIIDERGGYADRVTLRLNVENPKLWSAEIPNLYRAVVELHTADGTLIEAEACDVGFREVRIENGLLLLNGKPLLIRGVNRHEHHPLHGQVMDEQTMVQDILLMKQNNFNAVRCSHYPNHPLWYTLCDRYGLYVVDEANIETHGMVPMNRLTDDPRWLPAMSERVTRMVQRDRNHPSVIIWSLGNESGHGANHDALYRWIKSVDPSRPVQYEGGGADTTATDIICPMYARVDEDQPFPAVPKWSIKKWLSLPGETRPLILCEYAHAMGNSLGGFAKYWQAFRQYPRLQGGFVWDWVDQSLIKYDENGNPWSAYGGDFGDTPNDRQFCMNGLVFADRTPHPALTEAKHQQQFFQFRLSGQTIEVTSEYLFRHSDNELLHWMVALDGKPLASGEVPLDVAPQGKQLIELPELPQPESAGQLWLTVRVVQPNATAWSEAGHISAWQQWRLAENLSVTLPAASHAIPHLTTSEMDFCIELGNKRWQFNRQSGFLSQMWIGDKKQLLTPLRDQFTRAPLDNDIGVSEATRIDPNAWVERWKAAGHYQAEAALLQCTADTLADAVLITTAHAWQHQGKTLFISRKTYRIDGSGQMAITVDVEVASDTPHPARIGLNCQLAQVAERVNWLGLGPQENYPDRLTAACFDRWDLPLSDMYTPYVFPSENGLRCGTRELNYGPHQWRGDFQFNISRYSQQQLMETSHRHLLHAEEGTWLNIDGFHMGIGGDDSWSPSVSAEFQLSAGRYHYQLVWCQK

CC[C@H](C)[C@@H]1NC(=O)C2CSSCC(NC(=O)[C@H](CCCNC(=N)N)NC(=O)[C@@H]3CSSC[C@H](NC1=O)C(=O)N[C@@H]([C@@H](C)O)C(=O)N[C@@H](CCCNC(=N)N)C(=O)NCC(=O)N[C@@H](Cc1ccccc1)C(=O)N3)C(=O)N[C@@H]([C@@H](C)CC)C(=O)N[C@H]1CSSC[C@H](NC(=O)[C@H](Cc3ccccc3)NC(=O)CNC(=O)[C@H](CCCNC(=N)N)NC(=O)[C@H]([C@@H](C)O)NC1=O)C(=O)N[C@@H](CCCNC(=N)N)C(=O)N2 (single isomer, unassigned)
MMC [1]: 1.5 µg/mL | inhibition [2]: 78% | Activity [3]: 21 µg/mL | MMC [4]: 2.3 µg/mL | MMC [5]: 3 µg/mL | Activity [6]: Active | Activity [7]: inactive | Activity [8]: inactive | Activity [9]: inactive | Activity [10]: inactive | Activity [11]: Active | Activity [12]: Active | Activity [13]: inactive | Activity [14]: Active | Activity [15]: Active | Activity [16]: inactive | Activity [17]: inactive | Activity [18]: Active | Activity [19]: inactive | Activity [20]: Active | Activity [21]: inactive | inhibition [22]: Active | Activity [23]: Non-toxic | Activity [24]: Non-toxic | Selectivity Index [25]: 14 | FC [26]: >3

CC[C@H](C)[C@@H]1NC(=O)[C@@H]2CSSC[C@H](NC(=O)[C@H](CCCNC(=N)N)NC(=O)[C@@H]3CSSC[C@H](NC1=O)C(=O)N[C@@H]([C@H](C)O)C(=O)N[C@@H](CCCNC(=N)N)C(=O)NCC(=O)N[C@H](Cc1ccccc1)C(=O)N3)C(=O)N[C@@H](CC(C)C)C(=O)N[C@@H]1CSSC[C@@H](NC(=O)[C@H](C(C)C)NC(=O)CNC(=O)[C@H](CCCNC(=N)N)NC(=O)[C@H](CCCNC(=N)N)NC1=O)C(=O)N[C@@H](CCCNC(=N)N)C(=O)N2
Activity [6]: Active | Activity [7]: inactive | Activity [8]: inactive | Activity [9]: Active | Activity [27]: Active | Activity [10]: Active | Activity [11]: Active | Activity [12]: Active | Activity [13]: inactive | Activity [14]: Active | Activity [15]: Active | Activity [16]: inactive | Activity [17]: inactive | Activity [18]: Active | Activity [19]: inactive | Activity [20]: Active | Activity [21]: Active | inhibition [28]: Dose-dependent effect | inhibition [29]: 36%

CC[C@H](C)[C@@H]1NC(=O)[C@@H]2CSSC[C@H](NC(=O)[C@H](CCCNC(=N)N)NC(=O)[C@@H]3CSSC[C@H](NC1=O)C(=O)N[C@@H]([C@@H](C)O)C(=O)N[C@@H](CCCNC(=N)N)C(=O)NCC(=O)N[C@@H](Cc1ccccc1)C(=O)N3)C(=O)N[C@@H](CC(C)C)C(=O)N[C@H]1CSSC[C@H](NC(=O)[C@H](C(C)C)NC(=O)CNC(=O)[C@H](CCCNC(=N)N)NC(=O)[C@H](CCCNC(=N)N)NC1=O)C(=O)N[C@@H](CCCNC(=N)N)C(=O)N2
MMC [1]: 1 µg/mL | MMC [4]: 2 µg/mL | MMC [5]: 1 µg/mL | Selectivity Index [25]: 5.5 | FC [26]: >3

CC(C)C[C@@H]1NC(=O)[C@@H]2CSSC[C@H](NC(=O)[C@H](CCCNC(=N)N)NC(=O)[C@@H]3CSSC[C@H](NC1=O)C(=O)N[C@@H](CCCNC(=N)N)C(=O)N[C@@H](CCCNC(=N)N)C(=O)NCC(=O)N[C@@H](C(C)C)C(=O)N3)C(=O)N[C@@H](CC(C)C)C(=O)N[C@H]1CSSC[C@H](NC(=O)[C@H](C(C)C)NC(=O)CNC(=O)[C@H](CCCNC(=N)N)NC(=O)[C@H](CCCNC(=N)N)NC1=O)C(=O)N[C@@H](CCCNC(=N)N)C(=O)N2 (cyclo(CLCRRGVCRCLCRRGVCR); disulfide 1-10, 3-8, 12-17)
MMC [1]: 1 µg/mL | Activity [3]: 6.2 µg/mL | MMC [4]: 2 µg/mL | MMC [5]: 1 µg/mL | Activity [6]: Active | Activity [7]: inactive | Activity [8]: inactive | Activity [9]: Active | Activity [27]: Active | Activity [10]: Active | Activity [11]: Active | Activity [12]: Active | Activity [13]: inactive | Activity [14]: Active | Activity [15]: Active | Activity [16]: inactive | Activity [18]: Active | Activity [19]: inactive | Activity [20]: Active | Activity [21]: Active | inhibition [28]: Dose-dependent effect | inhibition [29]: 36% | inhibition [22]: Active | Activity [23]: Non-toxic | Activity [24]: Non-toxic | Selectivity Index [25]: 6.2 | FC [26]: >3

From ChEMBL document CHEMBL1255250, “Microbicidal properties and cytocidal selectivity of rhesus macaque theta defensins” (Antimicrob Agents Chemother, 2008)
